ChEMBL document CHEMBL1765016, “Indolylarylsulfones as HIV-1 non-nucleoside reverse transcriptase inhibitors: new cyclic substituents at indole-2-carboxamide” (J Med Chem, 2011)

Columns and labels:
[1] = Cytotoxicity against human CEM cells by coulter counter analysis; format: cell-based; conditions: CEM (CCRF-CEM) cells
In short: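 Mock-infected CEM cultures with compound, cell number counted by Coulter counter as percent of untreated control. CC₅₀ (50% reduction in proliferation) was read from plots against concentration. Values are means of two experiments in triplicate.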

[2] = biological target: Human immunodeficiency virus type 1 reverse transcriptase (Human immunodeficiency virus 1, UniProt Q72547, Y181I); assay: Inhibition of HIV1 reverse transcriptase Y181I mutant expressed in Escherichia coli assessed as incorporation of [3H]dTTP into poly(rA)/oligo(dT) by scintillation counting
In short: (§1)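 The RT was recombinant p66(His)/p51 heterodimer, mutant form, expressed in E. coli. TCA-precipitable radioactivity on GF/C filters was read by scintillation. IC50 is the concentration giving 50% inhibition.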

[3] = biological target: Human immunodeficiency virus type 1 reverse transcriptase (Human immunodeficiency virus 1, UniProt Q72547); assay: Inhibition of HIV1 wild type reverse transcriptase expressed in Escherichia coli assessed as incorporation of [3H]dTTP into poly(rA)/oligo(dT) by scintillation counting
In short: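 Template was poly(rA)/oligo(dT) 10:1 (0.3 μM 3′-OH ends) with 10 μM [³H]dTTP, at 37 °C. TCA-precipitable counts were taken on GF/C filters. IC₅₀ is 50% inhibition of RT activity.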

[4] = tested on: Human immunodeficiency virus 1; assay: Antiviral activity against wild type HIV1 3B infected in human CEM cells assessed as inhibition of virus-induced cytopathicity after 4 days by microscopic analysis; format: functional, organism-based; conditions: Human immunodeficiency virus 1, 3B, CCRF-CEM, 96 h
In short: (§2)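 CEM cells (~3 × 10⁵ cells/mL) infected with ~100 CCID₅₀ virus per mL, seeded into wells with compound dilutions. Syncytia (giant cell) formation scored microscopically after 4 days at 37 °C. EC₅₀ is the concentration protecting cells by 50%. Values are means of two experiments in triplicate.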

[5] = Selectivity index, CC50 for human CEM cells to IC50 for HIV1 3B; format: functional, CCRF-CEM
In short: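 Ratio of CC₅₀ (Coulter count, mock-infected CEM) to EC₅₀ (CEM, HIV-1 IIIB, microscopic syncytia scoring at day 4).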

[6] = tested on: Human immunodeficiency virus 1; assay: Antiviral activity against HIV1 harboring reverse transcriptase L100I mutant infected in human MT-4 cells assessed as inhibition of virus-induced cytopathicity after 4 days by MTT assay; format: functional, organism-based; conditions: Human immunodeficiency virus 1, MT4, 96 h
In short: (§3)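 MT-4 cells at 1 × 10⁵ cells/mL were infected with RT-mutant HIV-1 at a multiplicity of infection of 0.02. They were plated at once with serial compound dilutions (DMSO stocks of 50 mM or higher). […] Virus stocks had been titrated in MT-4 cells as CCID50.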

[7] = tested on: Human immunodeficiency virus 1; assay: Antiviral activity against HIV1 harboring reverse transcriptase E138K mutant infected in human MT-4 cells assessed as inhibition of virus-induced cytopathicity after 4 days by MTT assay; format: functional, organism-based; conditions: Human immunodeficiency virus 1, MT4, 96 h; in short: as §3
[8] = tested on: Human immunodeficiency virus 1; assay: Antiviral activity against […] harboring reverse transcriptase K103N mutant infected in human MT-4 cells assessed as inhibition of virus-induced cytopathicity after 4 days by MTT assay; format: functional, organism-based; conditions: Human immunodeficiency virus 1, MT4, 96 h; in short: as §3
[9] = tested on: Human immunodeficiency virus 1; assay: Antiviral activity against HIV1 harboring reverse transcriptase Y181C mutant infected in human MT-4 cells assessed as inhibition of virus-induced cytopathicity after 4 days by MTT assay; format: functional, organism-based; conditions: Human immunodeficiency virus 1, MT4, 96 h; in short: as §3
[10] = biological target: Human immunodeficiency virus type 1 reverse transcriptase (Human immunodeficiency virus 1, UniProt Q72547, L100I); assay: Inhibition of HIV1 reverse transcriptase L100I mutant expressed in Escherichia coli assessed as incorporation of [3H]dTTP into poly(rA)/oligo(dT) by scintillation counting; in short: as §1
[11] = biological target: Human immunodeficiency virus type 1 reverse transcriptase (Human immunodeficiency virus 1, UniProt Q72547, K103N); assay: Inhibition of HIV1 reverse transcriptase K103N mutant expressed in Escherichia coli assessed as incorporation of [3H]dTTP into poly(rA)/oligo(dT) by scintillation counting; in short: as §1
[12] = tested on: Human immunodeficiency virus 1; assay: Antiviral activity against HIV1 harboring reverse transcriptase Y188L mutant infected in human MT-4 cells assessed as inhibition of virus-induced cytopathicity after 4 days by MTT assay; format: functional, organism-based; conditions: Human immunodeficiency virus 1, MT4, 96 h; in short: as §3
[13] = tested on: Human immunodeficiency virus 2; assay: Antiviral activity against HIV2 isolate ROD infected in human CEM cells assessed as inhibition of virus-induced cytopathicity after 4 days by microscopic analysis; format: functional, organism-based; conditions: Human immunodeficiency virus 2, ISOLATE ROD, CCRF-CEM, 96 h; in short: as §2
[14] = tested on: Human immunodeficiency virus 1; assay: Antiviral activity against wild type HIV1 3B infected in human MT-4 cells assessed as inhibition of virus-induced cytopathicity after 4 days by MTT assay; format: functional, organism-based; conditions: Human immunodeficiency virus 1, 3B, MT4, 96 h
In short: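 MT-4 cells at 1 × 10⁵ cells/mL, infected at MOI 0.02 (virus titrated as CCID₅₀ in MT-4), dispensed immediately onto serial compound concentrations (DMSO stocks ≥50 mM). Viable cells counted by MTT after 4 days at 37 °C. EC₅₀ is the concentration giving 50% protection of cell viability. Values are means of at least three experiments.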

[15] = tested on: Human immunodeficiency virus 1; assay: Antiviral activity against HIV1 clade C DJ259 infected in PHA-stimulated human PBMC assessed as inhibition of p24 production after 10 to 12 days by ELISA; format: functional, organism-based; conditions: Human immunodeficiency virus 1, clade C DJ259
In short: (§4)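 PHA-stimulated (2 μg/mL, 3 days, 37 °C) donor PBMC blasts, washed in PBS, seeded 0.5 × 10⁶ cells/well in RPMI 1640 with 10% fetal calf serum and IL-2 (25 units/mL) containing varying compound concentrations; virus added at 250 pg p24/mL final. Supernatant collected days 10-12 and assayed for HIV-1 core antigen.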

[16] = tested on: Human immunodeficiency virus 1; assay: Antiviral activity against HIV1 clade A UG273 infected in PHA-stimulated human PBMC assessed as inhibition of p24 production after 10 to 12 days by ELISA; format: functional, organism-based; conditions: Human immunodeficiency virus 1, clade A UG273; in short: as §4
[17] = tested on: Human immunodeficiency virus 1; assay: Antiviral activity against HIV1 group O BCF06 infected in PHA-stimulated human PBMC assessed as inhibition p24 production after 10 to 12 days by ELISA; format: functional, organism-based; conditions: Human immunodeficiency virus 1, group O BCF06; in short: as §4
[18] = tested on: Human immunodeficiency virus 1; assay: Antiviral activity against HIV1 clade B BaL infected in PHA-stimulated human PBMC assessed as inhibition of p24 production after 10 to 12 days by ELISA; format: functional, organism-based; conditions: Human immunodeficiency virus 1, clade B BaL; in short: as §4
[19] = tested on: Human immunodeficiency virus 1; assay: Antiviral activity against HIV1 clade A/E ID12 infected in PHA-stimulated human PBMC assessed as inhibition of p24 production after 10 to 12 days by ELISA; format: functional, organism-based; conditions: Human immunodeficiency virus 1, clade A/E ID12; in short: as §4
[20] = tested on: Human immunodeficiency virus type 1 reverse transcriptase (Human immunodeficiency virus 1), Q72547 [K103N]; assay: Ratio of compound IC50 to efavirenz IC50 for HIV1 reverse transcriptase K103N mutant

Row | Compound | CC50 [1] | IC50 [2] | IC50 [3] | EC50 [4] | Selectivity Index [5] | EC50 [6] | EC50 [7] | EC50 [8] | EC50 [9] | IC50 [10] | IC50 [11] | EC50 [12] | EC50 [13] | EC50 [14] | EC50 [15] | EC50 [16] | EC50 [17] | EC50 [18] | EC50 [19] | Ratio IC50 [20]
1 | Cc1cc(C)cc(S(=O)(=O)c2c(C(=O)NCc3ccccc3)[nH]c3ccc(Br)cc23)c1 | 172 µM | > 40 µM | 1.05 µM | 0.0057 µM | 30175 | 0.011 µM | 0.051 µM | 0.015 µM | 0.059 µM | 0.273 µM | 1.85 µM | ≥ 0.45 µM | > 2 µM | 0.016 µM |  |  |  |  |  | 
2 | Cc1cc(C)cc(S(=O)(=O)c2c(C(=O)NCCc3ccccc3)[nH]c3ccc(Cl)cc23)c1 | 185 µM | > 40 µM | 0.077 µM | 0.0057 µM | 32456 | 0.019 µM | 0.065 µM | 0.052 µM | 0.1 µM | 0.027 µM | 10.4 µM | > 1 µM | > 50 µM | 0.021 µM |  |  |  |  |  | 
3 | Cc1cc(C)cc(S(=O)(=O)c2c(C(=O)NCN3CCOCC3)[nH]c3ccc(Cl)cc23)c1 | 11 µM | 5.48 µM | 0.054 µM | 0.0019 µM | 5789 | 0.008 µM | 0.014 µM | 0.011 µM | 0.023 µM | 0.117 µM | 0.512 µM | 0.44 µM | > 2 µM | 0.0032 µM | 0.0005 µM | 0.0001 µM | 0.0009 µM | 0.0001 µM | 0.0003 µM | 
4 | Cc1cc(C)cc(S(=O)(=O)c2c(C(=O)NCCn3cccc3)[nH]c3ccc(Cl)cc23)c1 | 54 µM | > 40 µM | 0.014 µM | 0.0065 µM | 8308 | 0.011 µM | 0.018 µM | 0.015 µM | 0.067 µM | 0.034 µM | 0.085 µM | > 1 µM | > 10 µM | 0.015 µM | 0.0035 µM | 0.0021 µM | 0.0032 µM | 0.0023 µM | 0.0029 µM | 
5 | Cc1cc(C)cc(S(=O)(=O)c2c(C(=O)NCc3ccccc3)[nH]c3ccc(Cl)cc23)c1 | 244 µM | > 40 µM | 0.021 µM | 0.0057 µM |  | 0.0061 µM | 0.018 µM | 0.011 µM | 0.046 µM | 0.015 µM | > 40 µM | 0.48 µM | > 10 µM | 0.011 µM |  |  |  |  |  | 
6 | Cc1cc(C)cc(S(=O)(=O)c2c(C(=O)NCN3CCCC3)[nH]c3ccc(Cl)cc23)c1 | 11 µM | 0.442 µM | 0.012 µM | 0.0033 µM | 3333 |  |  |  |  | 0.026 µM | 0.096 µM |  | > 2 µM |  | 0.0001 µM | 0.0001 µM | 0.0002 µM | 0.0001 µM | 0.0003 µM | 
7 | Cc1cc(C)cc(S(=O)(=O)c2c(C(=O)NCCOc3ccccc3)[nH]c3ccc(Cl)cc23)c1 | 207 µM | > 40 µM | 2.39 µM | 0.026 µM | 7962 | 0.44 µM | 0.38 µM | > 1 µM | > 1 µM | > 40 µM | > 40 µM | > 1 µM | > 10 µM | 0.3 µM |  |  |  |  |  | 
8 | Cc1cc(C)cc(S(=O)(=O)c2c(C(=O)NCN3CCCCC3)[nH]c3ccc(Cl)cc23)c1 | 9.9 µM | 0.581 µM | 0.008 µM | 0.0013 µM | 7615 |  |  |  |  | 0.037 µM | 0.12 µM |  | > 2 µM |  |  |  |  |  |  | > 160
9 | Cc1cc(C)cc(S(=O)(=O)c2c(C(=O)NCc3ccccc3)[nH]c3ccc([N+](=O)[O-])cc23)c1 | 8 µM | > 40 µM | 0.017 µM | 0.0062 µM | 1290 | 0.007 µM | 0.016 µM | 0.011 µM | 0.054 µM | 0.014 µM | 0.459 µM | 0.47 µM | > 2 µM | 0.01 µM |  |  |  |  |  | 
10 | Cc1cc(C)cc(S(=O)(=O)c2c(C(=O)NCCN3CCCC3)[nH]c3ccc(Cl)cc23)c1 | 7.1 µM | > 40 µM | 0.08 µM | 0.017 µM | 418 | 0.084 µM | 0.26 µM | 0.08 µM | 0.38 µM | 0.248 µM | 0.66 µM | > 1 µM | > 2 µM | 0.019 µM |  |  |  |  |  | 
